In ChEMBL document CHEMBL1165950, “Design and synthesis of new potent anticancer pyrazoles with high FLT3 kinase inhibitory selectivity” (Bioorg Med Chem, 2010):

Key:
Format in all cases: functional
[1] = system: 786-0; assay: Cytotoxicity against human 786-0 cells assessed as cell growth at 0.01 uM after 48 hrs by sulforhodamine B assay; conditions: 786-0, 48 h, read-out: Activity
Summary of the method: (§1)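 NCI-60 five-dose screen. Cells were grown in RPMI 1640 with 5% FBS and 2 mM L-glutamine, plated at 5000–40,000 cells/well and preincubated for 24 h. Time-zero plates were TCA-fixed. DMSO-solubilized drug was added at five concentrations (10-fold or ½-log serial dilutions) for 48 h at 37 °C, 5% CO2. Cells were TCA-fixed, stained with 0.4% SRB and read at 515 nm. Percent growth used time-zero, control and test absorbances.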

[2] = system: SNB-19; assay: Cytotoxicity against human SNB19 cells assessed as cell growth at 1 uM after 48 hrs by sulforhodamine B assay; conditions: SNB-19, 48 h, read-out: Activity
[3] = system: SN12C; assay: Cytotoxicity against human SN12C cells assessed as cell growth at 1 uM after 48 hrs by sulforhodamine B assay; conditions: read-out: Activity
[4] = system: HCT-116; assay: Growth inhibition of human HCT116 cells after 48 hrs by sulforhodamine B assay; conditions: HCT-116, 48 h; for CC50: read-out: LC50 (the source's name)
Summary of the method: (§2)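 NCI 60-cell screen, five-dose mode. Cells grown in RPMI 1640 with 5% FBS and 2 mM L-glutamine and plated at 5000-40,000 cells/well according to doubling time. After 24 h preincubation, a Tz plate was TCA-fixed. Five concentrations (10-fold or 1/2 log dilutions) were applied for 48 h at 37 °C. SRB staining read at 515 nm. IC50 taken from [(Ti-Tz)/(C-Tz)]×100 = 50.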

[5] = system: SK-MEL-2; assay: Cytotoxicity against human SK-MEL-2 cells assessed as cell growth at 10 uM after 48 hrs by sulforhodamine B assay; conditions: SK-MEL-2, 48 h, read-out: Activity
[6] = system: HOP-92; assay: Cytotoxicity against human HOP92 cells assessed as cell growth at 1 uM after 48 hrs by sulforhodamine B assay; conditions: HOP-92, 48 h, read-out: Activity
[7] = system: SF-268; assay: Cytotoxicity against human SF268 cells assessed as cell growth at 0.01 uM after 48 hrs by sulforhodamine B assay; conditions: SF-268, 48 h, read-out: Activity
[8] = system: HOP-62; assay: Cytotoxicity against human HOP62 cells assessed as cell growth at 0.001 uM after 48 hrs by sulforhodamine B assay; conditions: HOP-62, 48 h, read-out: Activity
[9] = system: PC-3; assay: Cytotoxicity against human PC3 cells assessed as cell growth at 10 uM; conditions: read-out: Activity
Summary of the method: (§3)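 NCI-60 screen: cells grown in RPMI 1640 with 5% FBS and 2 mM L-glutamine, plated at 5000–40,000 cells/well according to doubling time, and preincubated 24 h at 37 °C, 5% CO2. The single 10 µM dose (DMSO stock) was added, then incubated 48 h. Cells were TCA-fixed and stained with 0.4% SRB, read at 515 nm, and growth % calculated against time-zero and control plates.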

[10] = system: MOLT-4; assay: Growth inhibition of human MOLT4 cells after 48 hrs by sulforhodamine B assay; conditions: MOLT-4, 48 h; summary of the method: as §2
[11] = system: A498; assay: Cytotoxicity against human A498 cells assessed as cell growth at 1 uM after 48 hrs by sulforhodamine B assay; conditions: A498, 48 h, read-out: Activity; summary of the method: as §1
[12] = system: BT-549; assay: Cytotoxicity against human BT549 cells assessed as cell growth at 10 uM; conditions: read-out: Activity
Summary of the method: (§4)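 Single-dose NCI-60 screen at 10 µM. Cells were grown in RPMI 1640 with 5% FBS and 2 mM L-glutamine, then treated for 48 h at 37 °C. Protein was measured by SRB staining with absorbance at 515 nm. Percentage growth was recorded, and inhibition percentage was calculated as 100 minus growth percentage.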

[13] = system: 786-0; assay: Cytotoxicity against human 786-0 cells assessed as cell growth at 10 uM; conditions: read-out: Activity; summary of the method: as §4
[14] = system: UO-31; assay: Cytotoxicity against human UO31 cells assessed as cell growth at 0.001 uM after 48 hrs by sulforhodamine B assay; conditions: UO-31, 48 h, read-out: Activity
[15] = system: SN12C; assay: Cytotoxicity against human SN12C cells assessed as cell growth at 10 uM; conditions: read-out: Activity; summary of the method: as §3
[16] = system: ACHN; assay: Cytotoxicity against human ACHN cells assessed as cell growth at 100 nM after 48 hrs by sulforhodamine B assay; conditions: read-out: Activity; summary of the method: as §1
[17] = system: SNB-75; assay: Cytotoxicity against human SNB75 cells assessed as cell growth at 0.001 uM after 48 hrs by sulforhodamine B assay; conditions: SNB-75, 48 h, read-out: Activity
[18] = system: COLO 205; assay: Growth inhibition of human COLO205 cells after 48 hrs by sulforhodamine B assay; conditions: COLO 205, 48 h; for CC50: read-out: LC50 (the source's name)
Summary of the method: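 NCI five-dose SRB assay in RPMI 1640 with 5% FBS and 2 mM L-glutamine. Cells were preincubated 24 h, then exposed 48 h at 37 °C to five concentrations (10-fold or half-log serial dilutions from DMSO stocks). TCA fixation, SRB staining, and absorbance at 515 nm followed. IC50 was taken where [(Ti−Tz)/(C−Tz)]×100 = 50, with Tz as time-zero cell density.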

[19] = system: SK-MEL-5; assay: Cytotoxicity against human SK-MEL-5 cells assessed as cell growth at 0.01 uM after 48 hrs by sulforhodamine B assay; conditions: SK-MEL-5, 48 h, read-out: Activity
[20] = system: SN12C; assay: Cytotoxicity against human SN12C cells assessed as cell growth at 100 nM after 48 hrs by sulforhodamine B assay; conditions: read-out: Activity
[21] = system: SNB-75; assay: Cytotoxicity against human SNB75 cells assessed as cell growth at 1 uM after 48 hrs by sulforhodamine B assay; conditions: SNB-75, 48 h, read-out: Activity
[22] = system: KM12; assay: Growth inhibition of human KM12 cells after 48 hrs by sulforhodamine B assay; conditions: KM12, 48 h; for CC50: read-out: LC50 (the source's name); summary of the method: as §2
[23] = system: HL-60(TB); assay: Cytotoxicity against human HL-60(TB) cells assessed as cell growth at 10 uM; conditions: read-out: Activity
Summary of the method: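 NCI 60-cell panel screen at a single concentration of 10 µM. Cells are grown in RPMI 1640 with 5% FBS and 2 mM L-glutamine and read by SRB protein staining at 515 nm. Percent growth is measured relative to time-zero and untreated controls; inhibition % is 100 minus growth %.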

[24] = system: SF-268; assay: Cytotoxicity against human SF268 cells assessed as cell growth at 100 nM after 48 hrs by sulforhodamine B assay; conditions: SF-268, 48 h, read-out: Activity
[25] = system: MDA-MB-468; assay: Cytotoxicity against human MDA-MB-468 cells assessed as cell growth at 100 nM after 48 hrs by sulforhodamine B assay; conditions: MDA-MB-468, 48 h, read-out: Activity
[26] = system: SK-MEL-2; assay: Cytotoxicity against human SK-MEL-2 cells assessed as cell growth at 10 uM; conditions: read-out: Activity; summary of the method: as §3
[27] = system: OVCAR-4; assay: Cytotoxicity against human OVCAR4 cells assessed as cell growth at 0.01 uM after 48 hrs by sulforhodamine B assay; conditions: OVCAR-4, 48 h, read-out: Activity
[28] = system: Malme-3M; assay: Cytotoxicity against human MALME-3M cells assessed as cell growth at 10 uM; conditions: read-out: Activity; summary of the method: as §3

Compound	growth at 0.01 µM [1] [%]	growth at 1 µM [2] [%]	growth at 1 µM [3] [%]	GI50 [4] [µM]	TGI [4] [µM]	CC50 [4] [µM]	growth at 10 µM [5] [%]	growth at 1 µM [6] [%]	growth at 0.01 µM [7] [%]	growth at 0.001 µM [8] [%]	growth at 10 µM [9] [%]	GI50 [10] [µM]	LC50 [10] [µM]	TGI [10] [µM]	growth at 1 µM [11] [%]	growth at 10 µM [12] [%]	growth at 10 µM [13] [%]	growth at 0.001 µM [14] [%]	growth at 10 µM [15] [%]	growth at 0.1 µM [16] [%]	further results
COc1cc(C)cc(-c2c(-c3ccnc(-c4ccc(C(C)=O)cc4)c3)cnn2CC#N)c1	98	60	28	1.7	5.4	> 100	20	-9	96	94	77.3	2.63	> 100	> 100	17	60	67.2	88	66	90	growth at 0.001 µM [17]: 80%; GI50 [18]: 1.95 µM; TGI [18]: 3.7 µM; CC50 [18]: 7.02 µM; growth at 0.01 µM [19]: 94%; growth at 0.1 µM [20]: 92%; growth at 1 µM [21]: -5%; GI50 [22]: 2.87 µM; TGI [22]: > 100 µM; CC50 [22]: > 100 µM; growth at 10 µM [23]: 57%; growth at 0.1 µM [24]: 85%; growth at 0.1 µM [25]: 68%; growth at 10 µM [26]: 73.7%; growth at 0.01 µM [27]: 101%; growth at 10 µM [28]: 103%
COc1cc(C)cc(-c2nn(CC#N)cc2-c2ccc(-c3cccc(C(C)=O)c3)nc2)c1	97	39	39	2.33	10.6	87.4	-14	-4	94	84	31.5	3.35	> 100	> 100	-21	25.4	18	86	40.2	93	growth at 0.001 µM [17]: 82%; GI50 [18]: 1.85 µM; TGI [18]: 4.13 µM; CC50 [18]: 9.2 µM; growth at 0.01 µM [19]: 91%; growth at 0.1 µM [20]: 91%; growth at 1 µM [21]: -20%; GI50 [22]: 2.23 µM; TGI [22]: 13.9 µM; CC50 [22]: > 100 µM; growth at 10 µM [23]: 8.33%; growth at 0.1 µM [24]: 91%; growth at 0.1 µM [25]: 9%; growth at 10 µM [26]: 35.4%; growth at 0.01 µM [27]: 97%; growth at 10 µM [28]: 60.5%
Cc1cc(O)cc(-c2nn(CC#N)cc2-c2ccnc(-c3ccc(Oc4ccccc4)cc3)c2)c1	95	55	-57	1.56	2.9	5.38	-81	-67	91	93	66.4	2.03	> 100	6.82	26	76.1	58.1	91	60.2	95	growth at 0.001 µM [17]: 86%; GI50 [18]: 1.8 µM; TGI [18]: 3.26 µM; CC50 [18]: 5.9 µM; growth at 0.01 µM [19]: 93%; growth at 0.1 µM [20]: 86%; growth at 1 µM [21]: 30%; GI50 [22]: 1.92 µM; TGI [22]: 4.87 µM; CC50 [22]: 15.3 µM; growth at 10 µM [23]: 44.3%; growth at 0.1 µM [24]: 91%; growth at 0.1 µM [25]: 88%; growth at 10 µM [26]: 73.9%; growth at 0.01 µM [27]: 112%; growth at 10 µM [28]: 115%
